Assay outcomes as filed in PubChem BioAssay.
Only a sample is shown.
E coli WT inh = growth inhibitors of wild type E. coli, primary screen, strain BW25113 wild type, absorbance readout. inhibition, % at 10 µM. hit rate 0.05% among 20,000. E. coli BW25113 growth inhibition, OD600; in the data active means inhibition above about 40%;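 further: bacteria exposed to compound for 20 hours at 37 °C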
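System: bacterial strain in a whole-cell growth screen; medium: LB broth with 50 µg/mL kanamycin; detection: absorbance at 615 nm; schedule: 20 h exposure, 37 °C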
* hit, by the source's call.

SMILES | E coli WT inh
COc1ccc(OC)c(S(=O)(=O)Nc2ccc(O)c(Sc3ncn[nH]3)c2)c1 | -16
CCn1cc(C(=O)OCc2ccc(F)cc2)c(=O)c2ccc(C)nc21 | -8
CS(=O)(=O)N1CCC(C(=O)Nc2ccccc2Sc2ccccc2)CC1 | 5
CCOc1ccc(CN2C(=O)c3ccccc3C2C(=O)NCc2cccnc2)cc1 (centres undefined) | -2
COc1ccc(C(=O)COC(=O)CCn2nnc(-c3cccs3)n2)cc1 | 5
CN1CCN(Cc2nc3c(c(=O)n(C)c(=O)n3C)n2Cc2ccccc2Cl)CC1 | -2
CCOC(=O)N1CCN(c2cc3nccnc3cc2F)CC1 | -7
CCOC(=O)C1CCCN(C(=O)c2cc3c(=O)n4cccc(C)c4nc3n2C)C1 (centres undefined) | 14
CS(=O)(=O)N(CC(=O)N1CCN(c2cccc(Cl)c2)CC1)c1cccc(F)c1 | 7
Cn1c(=O)c2c3c(sc2n2c(SCc4ccccc4)nnc12)CCCC3 | -1
CCOC(=O)CNC(=O)c1cc(C)oc1C | -13
COc1cc(OC)cc(C(=O)N2c3ccc(F)cc3CCC2C)c1 (centres undefined) | 1
O=C(CN1CCCC1)Nc1ccc(-c2nc3cc(NC(=O)CN4CCCC4)ccc3o2)cc1 | -7
COC(=O)c1ccc(CSc2nc(-c3ccc(OC)cc3)nc3c2c(=O)n(C)c(=O)n3C)o1 | 0
COc1cccc(-n2c(SCC(=O)N3CCCC3)nc3c([nH]c4ccccc43)c2=O)c1 | 3
O=S(=O)(N1CCOCC1)n1c(Cc2ccccc2)nc2ccccc21 | -14
O=C(Nc1ccc(O)c(C(=O)O)c1)c1ccc2c(c1)C(=O)N(CC1CCCO1)C2=O (centres undefined) | 2
COC(=O)c1cc(Br)c(=O)n(-c2ccc(C(C)=O)cc2)c1 | -21
O=C1CC(c2cccc(Cl)c2)CC(O)=C1C=NCCCO (centres undefined) | -4
CCOC(=O)c1cn(CC)c2cc(N3CCOCC3)c(F)cc2c1=O | 16
O=C(Nc1ccc2c(c1)OCO2)OCc1ccccc1 | 5
COc1ccc([C@@H]2Sc3ccccc3N(CCN(C)C)C(=O)[C@@H]2OC(C)=O)cc1 | 3
COc1ccc(-c2cn3c4c(sc3n2)CCCC4)cc1 | -21
N#Cc1c(NC(=O)CSc2nc(-c3ccco3)cc(C(F)(F)F)n2)sc2c1CCCC2 | -25
Cc1onc(-c2c(Cl)cccc2Cl)c1C(=O)NCCN1CCOCC1 | 5
SMILES | E coli WT inh
CN(C)S(=O)(=O)n1cnc(-c2ccccc2)c1-c1ccccc1 | -4
Cc1occc1C(=O)Nc1cc(C(F)(F)F)ccc1Cl | -18
COc1cccc(C2C(C(=O)c3cccs3)=C(O)C(=O)N2CCCn2ccnc2)c1OC (centres undefined) | -3
CCN(CC)CCn1c(NCc2ccc(OC)cc2)nc2ccccc21 | -24
Cc1ccc2nc3c(cc(C(N)=S)c(=N)n3CCCOC(C)C)c(=O)n2c1 | -14
CCCc1nc2ccccc2n2cc3c(=O)n(C)c(=O)n(C)c3c12 | -22
c1ccc(Oc2ccc(-n3cnnn3)cc2)cc1 | 2
COC(=O)c1[nH]c2ccc(C)cc2c1NC(=O)CN1CCCc2ccccc21 | 3
CCN(CC)CCCN1C(=O)C(=O)/C(=C(/O)c2ccccc2)C1c1ccccn1 (centres undefined) | -4
COc1cc(C(=O)Nc2nnc(CC(=O)N3CCOCC3)s2)cc(OC)c1OC | -18
CCCCn1c(=NC(=O)c2ccc3c(c2)OCO3)c(C#N)cc2c(=O)n3cccc(C)c3nc21 | -16
Cc1noc(C)c1C(=O)Nc1nc(C23CC4CC(CC(C4)C2)C3)cs1 | -26
CC(C)C(=O)N1CCN(c2nc(-c3ccccc3)c3c(c2C#N)CCCC3)CC1 | 0
CCN1CCN(C(=O)Nc2cccc(C(F)(F)F)c2)CC1 | -11
NC(=O)CS(=O)(=O)c1nc2ccccc2n1Cc1ccccc1F | -15
CCn1c(Sc2ccc(N)cc2Cl)nc2ccccc21 | -18
O=C(CSc1nnc2scc(-c3ccccc3)n12)NCC1CCCO1 (centres undefined) | -19
Cn1nc(-c2ccc(N3CCOCC3)c(NC(=O)COc3ccccc3)c2)c2ccccc2c1=O | -17
COc1ccc(-c2cc(=O)n(-c3nc4ccccc4[nH]3)[nH]2)cc1 | -19
CCOC(=O)C1=C(c2ccccc2)N2CCN=C2S1 | -3
COc1ccc(NC(=O)Cn2c(C)cc(=O)c3cccc(OC)c32)cc1 | -19
CCN(CC)c1ccc(-c2nn3c(-c4cccnc4)nnc3s2)cc1 | 8
CCn1cc(C(=O)NC2CCc3ccccc32)c(=O)c2ccc(C)nc21 (centres undefined) | 6
C/C(Cl)=C/Cn1c(=O)c2c(nc(Br)n2Cc2ccccc2)n(C)c1=O | -18
CC(=O)N1CCc2cc(S(=O)(=O)NCCC3=CCCCC3)ccc21 | 0
CC1CC(C)CN(Cc2nc3c(c(=O)n(C)c(=O)n3C)n2Cc2ccccc2Cl)C1 (centres undefined) | 2
O=C(O)c1ccc(S(=O)(=O)c2ccc3c(c2)C(=O)N(Cc2ccco2)C3=O)cc1 | -10
CCn1c2ccccc2c2cc(C3C(C#N)=C(N)Oc4n[nH]c(COC)c43)ccc21 (centres undefined) | -12
CCn1c(SCC(=O)Nc2cccc(C)c2)nc2c(c1=O)SC(C)C2 (centres undefined) | 2
